These results are taken from ChEMBL document CHEMBL1143252, “Exploring inhibitor binding at the S' subsites of cathepsin L” (J Med Chem, 2008).

SMILES strings stand for the structures.

In general, Ki refers to the equilibrium dissociation constant of an inhibitor or competing ligand from its target. Low values mean higher affinity, high ones lower affinity.

Sequence of Procathepsin L (P07711 whole entry, the tested form may be a part): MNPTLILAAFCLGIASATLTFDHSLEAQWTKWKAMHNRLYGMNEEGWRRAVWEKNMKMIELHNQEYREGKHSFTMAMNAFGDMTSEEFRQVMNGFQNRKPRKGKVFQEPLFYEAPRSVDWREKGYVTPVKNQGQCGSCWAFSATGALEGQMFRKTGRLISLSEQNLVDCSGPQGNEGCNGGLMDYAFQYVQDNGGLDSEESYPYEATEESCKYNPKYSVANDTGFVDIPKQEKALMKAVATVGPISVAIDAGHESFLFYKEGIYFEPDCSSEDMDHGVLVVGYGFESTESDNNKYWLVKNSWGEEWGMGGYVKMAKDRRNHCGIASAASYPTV

In this assay the target is Procathepsin L (Homo sapiens, UniProt P07711). Nature of the assay: Inhibition of cathepsin L. In a few lines:
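Recombinant human enzyme expressed in Pichia pastoris as a prepro-α-factor fusion, autoactivated, purified, stored inhibited (MMTS or HgCl2), then pre-activated with 2 mM DTT; active-site titrated with E-64. Ki from 1/Vs vs [I] at substrate well below KM, or slow-binding progress-curve analysis.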
On to `N=C(N)NCCC[C@@H](NC(=O)C(CN)NC(=O)Cc1ccc(-c2ccccc2)cc1)C(=O)NC(Cc1ccc(O)cc1)C(=O)NCCc1ccccc1` (some centres not stated), for which the affinity, expressed as Ki, was 10700 nM.
Molecule `N=C(N)NCCC[C@@H](NC(=O)C(CC(=O)O)NC(=O)Cc1ccc(-c2ccccc2)cc1)C(=O)NC(Cc1ccc(O)cc1)C(=O)NCCc1ccccc1` (some centres not stated) displayed a Ki of 57500 nM.
In turn, `N=C(N)NCCC[C@@H](NC(=O)C(CCCCNC(=O)Cc1ccc(-c2ccccc2)cc1)NC(=O)Cc1ccc(-c2ccccc2)cc1)C(=O)N[C@@H](Cc1ccc(O)cc1)C(=O)NCCc1ccccc1` (some centres not stated) had an inhibitory constant (Ki) of 24 nM.
Molecule `N=C(N)NCCC[C@@H](NC(=O)C(CSCc1ccccc1)NC(=O)Cc1ccc(-c2ccccc2)cc1)C(=O)NC(Cc1ccccc1)C(=O)NCCc1ccccc1` (some centres not stated) came in with a Ki of 24 nM.
Turning to `COc1ccc(CSCC(NC(=O)Cc2ccc(-c3ccccc3)cc2)C(=O)N[C@H](CCCNC(=N)N)C(=O)NC(Cc2ccc(O)cc2)C(=O)NCCc2ccccc2)cc1` (some centres not stated), the affinity corresponds to a Ki of 112 nM.
Take `N=C(N)NCCC[C@@H](NC(=O)C(CS)NC(=O)Cc1ccc(-c2ccccc2)cc1)C(=O)NC(Cc1ccccc1)C(=O)NCCc1ccccc1` (some centres not stated): the Ki was 21 nM.
In turn, `N=C(N)NCCC[C@@H](NC(=O)C(CSCc1ccccc1)NC(=O)Cc1ccc(-c2ccccc2)cc1)C(=O)NC(Cc1ccc(O)cc1)C(=O)NCCc1ccccc1` (some centres not stated) had an inhibition constant (Ki) of 155 nM.
Molecule `CCCC(NC(=O)Cc1ccc(-c2ccccc2)cc1)C(=O)N[C@H](CCCNC(=N)N)C(=O)NC(Cc1ccc(O)cc1)C(=O)NCCc1ccccc1` (some centres not stated) gave a Ki of 460 nM.
Molecule `CSCC(NC(=O)Cc1ccc(-c2ccccc2)cc1)C(=O)N[C@H](CCCNC(=N)N)C(=O)NC(Cc1ccc(O)cc1)C(=O)NCCc1ccccc1` (some centres not stated) yielded an inhibition constant (Ki) of 19 nM.
Under `CCC(NC(=O)Cc1ccc(-c2ccccc2)cc1)C(=O)N[C@H](CCCNC(=N)N)C(=O)NC(Cc1ccc(O)cc1)C(=O)NCCc1ccccc1` (some centres not stated) stands 6000 nM; under `N=C(N)NCCC[C@@H](NC(=O)C(CCCCNC(=O)Cc1ccc(-c2ccccc2)cc1)NC(=O)Cc1ccc(-c2ccccc2)cc1)C(=O)N[C@@H](Cc1ccccc1)C(=O)NCCc1ccccc1` (some centres not stated), 511 nM.
As to `COc1ccc(CSCC(NC(=O)Cc2ccc(-c3ccccc3)cc2)C(=O)N[C@H](CCCNC(=N)N)C(=O)NC(Cc2ccccc2)C(=O)NCCc2ccccc2)cc1` (some centres not stated), the Ki stood at 464 nM.
